A short description of data set [1]: Cytotoxicity against human HTB-54 cells after 72 hrs by MTT assay. The settings on record: HTB-54, 72 h; for CC50: read-out: LC50 (the source's name). It counts as functional. In outline: (§1)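 MTT read-out after 72 h exposure at 37 °C in humidified 5% CO2, with five concentrations between 0.01 and 100. GI50 is 50% growth reduction versus untreated controls, TGI is complete growth inhibition, and LC50 is the concentration killing 50% of cells. Minimum three independent experiments.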
A general note: Formazan colour is commonly taken as a measure of viable cells.

A further data set has as its system CCRF-CEM. Nature of the data set: Cytotoxicity against human CCRF-CEM cells after 72 hrs by MTT assay. The class given is functional. The conditions noted are these: for CC50: read-out: LC50 (the source's name). The method in brief: as §1
The nature of data set [2]: Cytotoxicity against human BEAS2B cells after 72 hrs by MTT assay. The class given is cell-based, BEAS-2B. The conditions noted are these: for GI50 at 72 h: BEAS2B cells; for LC50 / TGI: beas-2b, 72 h. In outline:
as §1

The subject of a further data set is HT-29. Nature of the data set: Cytotoxicity against human HT-29 cells after 72 hrs by MTT assay. The class given is functional. The settings on record: HT-29, 72 h; for CC50: read-out: LC50 (the source's name). The method in brief: as §1
Data set [3] is described as follows: Cytotoxicity against human 184B5 cells after 72 hrs by MTT assay. The class given is cell-based. The settings on record: for GI50 at 72 h: 184B5 cells; for LC50 / TGI: 184b5, 72 h. In outline: as §1
The subject of another data set is MCF7. Nature of the data set: Cytotoxicity against human MCF7 cells after 72 hrs by MTT assay. It counts as functional. The settings on record: MCF7, 72 h. In outline: as §1

As a reminder, the GI50 is the concentration that inhibits growth by half. The low end stands for more potent growth inhibition, the high end for less potent growth inhibition. The TGI is the concentration giving total growth inhibition. Read a high TGI as less potent growth arrest. Usually LC50 stands for the concentration that kills 50% of the test population. For `C[Se]c1nc(N)c2cccnc2n1`, the GI50 in data set [1] came out at 78.2 µM; in the data set with CCRF-CEM, 68.4 µM; in the data set with HT-29, 44.1 µM; in the data set on MCF7, 43 µM. The TGI in data set [1] was more than 100 µM; with CCRF-CEM, more than 100 µM; in data set [2], 90.81 µM; in the data set on HT-29, 77.3 µM; in data set [3], 87.15 µM; in the data set on MCF7, more than 100 µM. Further, the CC50 (in data set [1]; in the data set on CCRF-CEM; with HT-29) was more than 100 µM throughout. The results for the GI50 at 72 h in data set [2] and in data set [3] were 39.7 µM and 45.5 µM, respectively. For the same molecule, the LC50 (in data set [2]; in data set [3]; with MCF7) was more than 100 µM in each case.

As for `CSc1nc(NCCCc2ccccc2)c2ccccc2n1`, the GI50 in data set [1] amounted to 50.6 µM; in the data set with CCRF-CEM it was 39.5 µM; in the data set with HT-29, 19.6 µM; in the data set on MCF7, 77.2 µM. For the same molecule, the TGI in data set [1] is more than 100 µM; with CCRF-CEM, 87.8 µM; in data set [2], more than 100 µM; with HT-29, 89.5 µM; in data set [3], more than 100 µM; with MCF7, more than 100 µM. Moreover, the CC50 (in data set [1]; with CCRF-CEM; in the data set with HT-29) was more than 100 µM each time. Besides, the GI50 at 72 h in data set [2] turned out to be 73.4 µM; in data set [3], 6.77 µM. Moreover, the LC50 (in data set [2]; in data set [3]; in the data set with MCF7) was more than 100 µM each time.

For the molecule `CCCCC[Se]c1nc(NCc2ccc(SC)cc2)c2ccccc2n1`, the GI50 in data set [1] was determined as 40.4 µM; in the data set with CCRF-CEM it was 35 µM; with HT-29, 83.6 µM; in the data set with MCF7, 34.7 µM. The TGI in data set [1] was 81.3 µM; in the data set on CCRF-CEM, 83.9 µM; in data set [2] it was 88.21 µM; in the data set on HT-29, more than 100 µM; in data set [3], more than 100 µM; with MCF7, 65 µM. Further, the CC50 (in data set [1]; with CCRF-CEM; in the data set on HT-29) was more than 100 µM each time. Moreover, the GI50 at 72 h came to 34.7 µM in data set [2] and 57.4 µM in data set [3]. The results for the LC50 (in data set [2]; in data set [3]; in the data set with MCF7) were more than 100 µM, more than 100 µM and 95.3 µM, respectively.

As for `C[Se]c1nc(NCc2ccccc2)c2ccccc2n1`, the GI50 in data set [1] is 74.6 µM; in the data set with CCRF-CEM it was 39.8 µM; with HT-29, 42.8 µM; in the data set on MCF7 it was 15.8 µM. Also, the TGI in data set [1] was more than 100 µM; in the data set on CCRF-CEM, 61.6 µM; in data set [2], 36.96 µM; in the data set on HT-29 it was 81 µM; in data set [3] it was 12.41 µM; in the data set with MCF7, 67 µM. The CC50 in data set [1] is more than 100 µM; in the data set with CCRF-CEM, 83.5 µM; with HT-29, more than 100 µM. Also, the results for the GI50 at 72 h in data set [2] and in data set [3] were 0.57 µM and 3.72 µM, respectively. The LC50 in data set [2] is 78.3 µM; in data set [3] it was 73.66 µM; in the data set on MCF7 it was more than 100 µM.

As for `CSc1nc(NCc2ccccc2)c2cccnc2n1`, the GI50 in data set [1] was determined as 5.08 µM; in the data set on CCRF-CEM it was 56.3 µM; with HT-29, 87.1 µM; in the data set with MCF7, 39.4 µM. The TGI is 51.6 µM in data set [1]; 98.5 µM in the data set on CCRF-CEM; 61.7 µM in data set [2]; more than 100 µM with HT-29; more than 100 µM in data set [3]; more than 100 µM with MCF7. Further, the CC50 (in data set [1]; with CCRF-CEM; in the data set with HT-29) was more than 100 µM throughout. Besides, the GI50 at 72 h in data set [2] is 25.9 µM; in data set [3], 49 µM. Moreover, the LC50 is 97.51 µM in data set [2], more than 100 µM in data set [3] and more than 100 µM with MCF7.

Regarding `C[Se]c1nc(N)c2ccccc2n1`, the GI50 in data set [1] was determined as 18 µM; in the data set with CCRF-CEM, 65.1 µM; with HT-29, 27.6 µM; in the data set with MCF7 it was 46.5 µM. Besides, the TGI in data set [1] is 88.7 µM; with CCRF-CEM it was more than 100 µM; in data set [2], 54.56 µM; in the data set on HT-29, 74.8 µM; in data set [3], 59.04 µM; in the data set on MCF7, more than 100 µM. Besides, the CC50 (in data set [1]; with CCRF-CEM; in the data set with HT-29) was more than 100 µM in each case. The figures for the GI50 at 72 h in data set [2] and in data set [3] were 23.6 µM and 24.4 µM, respectively. The LC50 in data set [2] was 85.52 µM; in data set [3], 93.68 µM; with MCF7, more than 100 µM.

As to `COc1ccc(CNc2nc([SeH])nc3ccccc23)cc1`, the GI50 was 7.11 µM in data set [1], more than 100 µM in the data set with CCRF-CEM, 71.6 µM in the data set on HT-29 and 42.7 µM with MCF7. In addition, the total growth inhibition concentration (TGI) in data set [1] was 60.9 µM; in the data set on CCRF-CEM it was more than 100 µM; in data set [2] it was more than 100 µM; in the data set on HT-29 it was more than 100 µM; in data set [3], more than 100 µM; in the data set on MCF7, 94 µM. The CC50 (in data set [1]; in the data set with CCRF-CEM; in the data set on HT-29) was more than 100 µM in each case. In addition, the GI50 at 72 h in data set [2] worked out at 37.4 µM; in data set [3] it was 71.2 µM. The LC50 (in data set [2]; in data set [3]; in the data set on MCF7) was more than 100 µM in each case.

`CSc1nc(NCCCCCO)c2cccnc2n1`: the GI50 in data set [1] was more than 100 µM; in the data set on CCRF-CEM, more than 100 µM; in the data set on HT-29, 63.9 µM; in the data set on MCF7, 48.9 µM. Also, the TGI (in data set [1]; in the data set with CCRF-CEM; in data set [2]; in the data set with HT-29; in data set [3]; with MCF7) was more than 100 µM throughout. Besides, the CC50 (in data set [1]; with CCRF-CEM; in the data set with HT-29) was more than 100 µM in each case. Besides, the GI50 at 72 h in data set [2] and in data set [3] was more than 100 µM each time. Further, the LC50 (in data set [2]; in data set [3]; with MCF7) was more than 100 µM in each case.

In the case of `CSc1nc(NCCCCCO)c2ccccc2n1`, the GI50 in data set [1] is 31.4 µM; with CCRF-CEM it was more than 100 µM; with HT-29, more than 100 µM; with MCF7, 62 µM. Besides, the TGI in data set [1] is 71.4 µM; in the data set with CCRF-CEM, more than 100 µM; in data set [2] it was 99.35 µM; in the data set on HT-29, more than 100 µM; in data set [3] it was more than 100 µM; in the data set with MCF7 it was more than 100 µM. Besides, the CC50 (in data set [1]; in the data set on CCRF-CEM; in the data set with HT-29) was more than 100 µM in each case. Moreover, the GI50 at 72 h in data set [2] is 39.3 µM; in data set [3], 49.9 µM. Also, the LC50 (in data set [2]; in data set [3]; in the data set on MCF7) was more than 100 µM throughout.
